Legend:
[1] = molecular target: Sigma non-opioid intracellular receptor 1 (Cavia porcellus, UniProt Q60492); assay: Displacement of [3H]-(+)-pentazocine from Sigma1 receptor in Dunkin Hartley guinea pig brain membrane after 180 mins by liquid scintillation counting analysis
How it was run: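 Guinea pig brain (minus cerebellum) P2 membranes in Tris-HCl. Incubated with [³H]-(+)-pentazocine (4.0 nM solution added) in pH 8.0 buffer, 25 °C for 180 min; nonspecific binding with haloperidol. Filtered through PEI-presoaked GF/B filters; scintillation counting. Compounds in 5% DMSO, six concentrations (10⁻⁵–10⁻¹⁰ M). […] At least three experiments.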

[2] = Displacement of [3H]-DTG from Sigma2 receptor in Dunkin Hartley guinea pig brain membrane after 120 mins by liquid scintillation counting analysis in presence of sigma1 blocker (+)-SKF-10047; parameters: species or system Cavia porcellus
How it was run: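 Guinea pig brain P2 membranes incubated with 3 nM [³H]-DTG plus 400 nM (+)-SKF-10047 to block σ1 sites, Tris-HCl pH 8.0, 25 °C for 120 min; nonspecific binding with DTG. Filtration on PEI-presoaked GF/B filters, scintillation counting. […] At least three experiments.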

Cavia porcellus = species on record: Cavia porcellus; assay: Selectivity ratio of Ki for Sigma2 receptor in Dunkin Hartley guinea pig brain membrane to Ki for Sigma1 receptor in Dunkin Hartley guinea pig brain membrane
How it was run: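 Guinea pig brain P2 membranes, minus cerebellum. σ1: [3H]-(+)-pentazocine, haloperidol for nonspecific binding, 25 °C for 180 min. σ2: 3 nM [3H]-DTG with 400 nM (+)-SKF-10047 masking σ1, DTG for nonspecific binding, 25 °C for 120 min. Six concentrations, 10⁻⁵ to 10⁻¹⁰. Filter-bound radioactivity counted. Hill-fit IC50 converted by Cheng–Prusoff, at least three experiments each; ratio σ2 Ki/σ1 Ki.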

[3] = molecular target: Voltage-gated inwardly rectifying potassium channel KCNH2 (Homo sapiens, UniProt Q12809); assay: Inhibition of human ERG expressed in HEK293 cells assessed as tail current at -50 mV holding potential by whole-cell patch clamp method
[4] = Acute toxicity in po dosed Kun Ming mouse assessed as mortality after 24 hrs; assay type: organism-based; conditions: in vivo
How it was run: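 Mice, 10 per group, given a single oral dose (10 mL/kg) of 0.5% methylcellulose vehicle or test compound at 200, 500, 1000, 1500 or 2000 mg/kg. Survivors were counted 24 h after dosing and percent mortality per group was calculated. LD50 was derived by statistical analysis.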

Mus musculus [5] = assay: Antiallodynic activity in Kun Ming mouse assessed as paw licking time at 160 mg/kg, ig administered 15 mins prior to formalin challenge measured after15 to 45 mins post formalin dosing; assay type: functional
How it was run: (§1)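 Mice received 20 μL of 2.5% formalin (0.92% formaldehyde) in the dorsal right hind paw. Time spent licking or biting the paw was scored at 0–5 min (phase I) and 15–45 min (phase II), with a mirror behind the glass cylinder. Vehicle was 30% PEG 400 at 10 mL/kg, given 15 min before formalin. n = 10–12 per group. % antinociception = (LT_V − LT_D)/LT_V × 100.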

Mus musculus [6] = assay: Antiallodynic activity in Kun Ming mouse assessed as paw biting time at 160 mg/kg, ig administered 15 mins prior to formalin challenge measured after 15 to 45 mins post formalin dosing; assay type: functional; how it was run: as §1
Mus musculus [7] = assay: Toxicity in Kun Ming mouse assessed as reduction in the permanence time on the rotating rod at 80 mg/kg, ig measured after 30 to 120 mins by rotarod test; assay type: organism-based; conditions: in vivo, po
How it was run: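 Mice were pre-trained; any that could not stay 300 s on the rod at 10 rpm were excluded. Latency to fall from the rod rotating at 10 rpm was recorded 30, 60, 90 and 120 min after intragastric dosing. 8–10 mice per group.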

Voltage-gated inwardly rectifying potassium channel KCNH2, sequence (Q12809 whole entry): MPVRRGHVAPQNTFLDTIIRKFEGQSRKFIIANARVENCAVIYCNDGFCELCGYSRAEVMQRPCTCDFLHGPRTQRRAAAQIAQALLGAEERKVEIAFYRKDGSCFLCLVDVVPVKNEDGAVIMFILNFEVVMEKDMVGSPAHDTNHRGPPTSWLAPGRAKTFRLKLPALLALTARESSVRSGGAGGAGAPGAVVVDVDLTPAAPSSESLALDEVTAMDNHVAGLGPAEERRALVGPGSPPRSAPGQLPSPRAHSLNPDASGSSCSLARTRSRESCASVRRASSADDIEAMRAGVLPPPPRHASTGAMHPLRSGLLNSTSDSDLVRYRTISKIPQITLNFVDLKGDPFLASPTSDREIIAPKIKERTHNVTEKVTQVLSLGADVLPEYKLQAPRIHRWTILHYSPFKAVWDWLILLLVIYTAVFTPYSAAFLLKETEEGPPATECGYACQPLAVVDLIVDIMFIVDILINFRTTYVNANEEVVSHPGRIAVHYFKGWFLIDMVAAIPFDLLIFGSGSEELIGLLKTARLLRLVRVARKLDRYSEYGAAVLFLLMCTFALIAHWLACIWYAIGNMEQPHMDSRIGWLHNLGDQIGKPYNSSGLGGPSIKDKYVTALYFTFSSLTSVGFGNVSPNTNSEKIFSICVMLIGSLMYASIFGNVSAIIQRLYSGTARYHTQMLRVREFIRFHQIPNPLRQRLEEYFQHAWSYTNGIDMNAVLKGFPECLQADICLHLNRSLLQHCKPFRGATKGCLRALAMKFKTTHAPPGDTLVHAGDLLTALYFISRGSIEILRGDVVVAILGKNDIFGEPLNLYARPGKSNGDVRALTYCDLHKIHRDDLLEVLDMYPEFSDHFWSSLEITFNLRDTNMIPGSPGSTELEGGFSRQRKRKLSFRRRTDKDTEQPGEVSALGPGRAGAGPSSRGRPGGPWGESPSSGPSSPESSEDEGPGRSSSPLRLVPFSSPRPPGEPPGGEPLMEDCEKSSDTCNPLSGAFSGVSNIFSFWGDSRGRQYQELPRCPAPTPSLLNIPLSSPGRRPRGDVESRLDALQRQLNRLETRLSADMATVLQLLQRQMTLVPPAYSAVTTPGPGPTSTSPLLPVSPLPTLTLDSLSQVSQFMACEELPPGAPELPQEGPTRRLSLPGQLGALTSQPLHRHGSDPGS
Sigma non-opioid intracellular receptor 1, sequence (Q60492 whole entry): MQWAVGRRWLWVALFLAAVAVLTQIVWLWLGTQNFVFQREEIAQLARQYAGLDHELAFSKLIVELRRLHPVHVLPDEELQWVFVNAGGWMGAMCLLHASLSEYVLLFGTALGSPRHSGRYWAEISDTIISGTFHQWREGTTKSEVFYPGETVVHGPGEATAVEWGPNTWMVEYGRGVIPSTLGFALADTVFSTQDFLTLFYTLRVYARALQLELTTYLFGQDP

| Compound | Ki [1] [nM] | Ki [2] [nM] | Ratio Ki (Cavia porcellus) | IC50 [3] [nM] | LD50 at 24 h [4] [mg/kg] | Time (Mus musculus [5]) [s] | Time (Mus musculus [6]) [s] | Activity (Mus musculus [7]) |
| --- | --- | --- | --- | --- | --- | --- | --- | --- |
| CC1CCN(CCCOc2ccc(=O)n(-c3ccc(Cl)c(Cl)c3)n2)CC1 | 5 | 1740 | 348 | 1460 | 575 |  |  |  |
| CC1CCN(CCCOc2ccc(=O)n(-c3ccc(F)c(Cl)c3)n2)CC1 | 10 | 1630 | 163 | 2160 | 1530 | 59.65 | 56.43 |  |
| CC(C)N(CCCOc1ccc(=O)n(-c2ccccc2)n1)C(C)C | 98.1 | 1120 | 11.4 |  |  |  |  |  |
| Cc1cc(OCCN2CCOCC2)nn1-c1ccc2ccccc2c1 |  | > 2000 |  |  |  |  |  | Toxic |
| CN1CCN(CCCOc2ccc(=O)n(-c3ccccc3)n2)CC1 | 31.7 | 376 | 11.9 |  |  |  |  |  |
| Cc1c(OCCCN2CCCCC2)nn(-c2ccc(Cl)c(Cl)c2)c(=O)c1C | 66.6 | 1430 | 21.4 |  |  |  |  |  |
| Cc1ccc(-n2nc(OCCCN3CCC(C)CC3)ccc2=O)cc1 | 61.6 | 1550 | 25.1 |  |  |  |  |  |
| O=c1ccc(OCCCN2CCCCC2)nn1-c1ccccc1 | 21.4 | 1070 | 50.2 |  |  |  |  |  |
| O=c1ccc(OCCCN2CCCCC2)nn1-c1cccc(Cl)c1Cl | 48 | 1620 | 33.6 |  |  |  |  |  |
| CC1CCN(CCCOc2ccc(=O)n(-c3cc(Cl)cc(Cl)c3)n2)CC1 | 43 | 1320 | 30.7 |  |  |  |  |  |
| O=c1ccc(OCCN2CCCCC2)nn1-c1ccccc1 | > 2000 | > 2000 |  |  |  |  |  |  |
| O=c1ccc(OCCCN2CCCCC2)nn1-c1ccc(F)c(F)c1 | 8 | 1910 |  |  | 780 |  |  |  |
| CCN(CC)CCCOc1ccc(=O)n(-c2ccccc2)n1 | 96.5 | 1170 | 12.1 |  |  |  |  |  |
| O=c1ccc(OCCCN2CCCCC2)nn1-c1ccc(F)c(Cl)c1 | 10 | 1580 | 158 | 980 | 900 |  |  |  |
| O=C1CCN(CCCOc2ccc(=O)n(-c3ccccc3)n2)CC1 | 580 | > 2000 |  |  |  |  |  |  |
| CCN1CCN(CCCOc2ccc(=O)n(-c3ccccc3)n2)CC1 | 40.1 | 620 | 15.5 |  |  |  |  |  |
| CC1CCN(CCCOc2ccc(=O)n(-c3cc(Cl)ccc3Cl)n2)CC1 | 60 | 870 | 14.5 |  |  |  |  |  |
| O=c1ccc(OCCCN2CCCCC2)nn1-c1cc(Cl)cc(Cl)c1 | 30 | 1300 | 43.3 |  |  |  |  |  |
| O=c1ccc(OCCCN2CCOCC2)nn1-c1ccccc1 | 66.3 | 502 | 7.6 |  |  |  |  |  |
| O=c1ccc(OCCCN2CCCCC2)nn1-c1ccc(F)cc1 | 17 | > 2000 |  |  |  |  |  |  |
| CC1CCN(CCCOc2ccc(=O)n(-c3ccccc3)n2)CC1 | 28 | 1460 | 52.3 |  |  |  |  |  |

| Compound | Ki [1] [nM] | Ki [2] [nM] | Ratio Ki (Cavia porcellus) | IC50 [3] [nM] | LD50 at 24 h [4] [mg/kg] | Time (Mus musculus [5]) [s] | Time (Mus musculus [6]) [s] | Activity (Mus musculus [7]) |
| --- | --- | --- | --- | --- | --- | --- | --- | --- |
| O=c1ccc(OCCCN2CCCCC2)nn1-c1cc(Cl)ccc1Cl | 45 | 902 | 20 |  |  |  |  |  |
| O=c1ccc(OCCCN2CCCCC2)nn1C1CCCC1 | > 2000 | > 2000 |  |  |  |  |  |  |
| O=c1ccc(OCCCN2CCCCC2)nn1-c1ccc(Cl)cc1 | 9.8 | 1570 | 160 | 1450 | 754 |  |  |  |
| CN1CCCN(CCCOc2ccc(=O)n(-c3ccccc3)n2)CC1 | 30.3 | 508 | 16.8 |  |  |  |  |  |
| O=c1ccc(OCCCCN2CCCCC2)nn1-c1ccccc1 | 124 | 1720 | 13.9 |  |  |  |  |  |
| CC1CCN(CCCOc2ccc(=O)n(-c3ccc(Cl)cc3Cl)n2)CC1 | 35 | 1100 | 31.4 |  |  |  |  |  |
| O=c1c2c(c(OCCCN3CCCCC3)nn1-c1ccc(Cl)c(Cl)c1)CCCC2 | 104 | 934 | 8.9 |  |  |  |  |  |
| CC1CCN(CCCCOc2ccc(=O)n(-c3ccccc3)n2)CC1 | 143 | 1440 | 10.1 |  |  |  |  |  |
| CC1CCN(CCCOc2ccc(=O)n(-c3cccc(Cl)c3Cl)n2)CC1 | 55 | 1200 | 21.8 |  |  |  |  |  |
| CC1CC(C)CN(CCCOc2ccc(=O)n(-c3ccccc3)n2)C1 (stereo not given) | 46 | 1820 | 39.6 |  |  |  |  |  |
| O=c1c2ccccc2c(OCCCN2CCCCC2)nn1-c1ccc(Cl)c(Cl)c1 | 140 | 1510 | 10.8 |  |  |  |  |  |
| O=c1ccc(OCCCN2CCCC2)nn1-c1ccccc1 | 35.5 | 458 | 12.9 |  |  |  |  |  |
| CN(C)CCCOc1ccc(=O)n(-c2ccccc2)n1 | 108 | 818 | 7.57 |  |  |  |  |  |
| CC1CCN(CCCOc2ccc(=O)n(-c3ccc(Cl)cc3)n2)CC1 | 9.5 | 1780 |  |  | 717 |  |  |  |
| CC1CC(C)CN(CCCCOc2ccc(=O)n(-c3ccccc3)n2)C1 (stereo not given) | 222 | 1370 | 6.2 |  |  |  |  |  |
| O=c1ccc(OCCCN2CCCCC2)nn1-c1ccc(Cl)cc1Cl | 25 | 809 | 32.3 |  |  |  |  |  |
| Cc1ccc(-n2nc(OCCCN3CCCCC3)ccc2=O)cc1 | 69 | 1280 | 18.6 |  |  |  |  |  |
| CC1CCN(CCCOc2ccc(=O)n(-c3ccc(F)cc3)n2)CC1 | 19.8 | 1620 | 81.7 |  |  |  |  |  |
| CC1CCN(CCCOc2ccc(=O)n(-c3ccc(F)c(F)c3)n2)CC1 | 15 | 1700 | 113 | 2680 | 1300 | 59.65 | 56.43 |  |
| O=c1ccc(OCCCN2CCCCC2)nn1-c1ccc2ccccc2c1 | 74.1 | 895 | 12.1 |  |  |  |  |  |
| CC1CCN(CCCOc2ccc(=O)n(-c3ccc4ccccc4c3)n2)CC1 | 84.1 | 913 | 10.8 |  |  |  |  |  |

Source: ChEMBL document CHEMBL3804799, “Synthesis and Biological Evaluation of Novel σ1 Receptor Ligands for Treating Neuropathic Pain: 6-Hydroxypyridazinones” (J Med Chem, 2016)
